{"source": "ChEMBL document CHEMBL1136016", "about": "“Synthesis, biological activity, and molecular modeling investigation of new pyrazolo[4,3-e]-1,2,4-triazolo[1,5-c]pyrimidine derivatives as human A(3) adenosine receptor antagonists” (J Med Chem, 2002)", "key": {"Adenosine receptor A2b [1]": {"molecular_target": "T1, Adenosine receptor A2b (Homo sapiens, UniProt P29275)", "T1 sequence (P29275 whole entry)": "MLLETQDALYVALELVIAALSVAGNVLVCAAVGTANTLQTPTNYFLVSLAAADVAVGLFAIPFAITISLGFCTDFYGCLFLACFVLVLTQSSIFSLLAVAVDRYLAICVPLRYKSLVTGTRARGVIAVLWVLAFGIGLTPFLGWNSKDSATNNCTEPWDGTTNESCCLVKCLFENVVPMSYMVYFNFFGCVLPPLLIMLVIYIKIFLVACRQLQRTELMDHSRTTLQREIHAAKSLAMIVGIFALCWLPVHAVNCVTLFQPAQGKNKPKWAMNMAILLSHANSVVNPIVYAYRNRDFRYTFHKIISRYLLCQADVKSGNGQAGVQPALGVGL", "assay": "Displacement of [3H]DPCPX from human Adenosine A2B receptor expressed in HEK293 cells; range 67-115", "format": "cell-based", "outline": "(§1)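 HEK-293 membranes expressing the human receptor were incubated 60 min at 25 °C. Six to eight test concentrations were used. Nonspecific binding was set with NECA. n = 3-6.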"}, "Adenosine receptor A1 [2]": {"molecular_target": "T2, Adenosine receptor A1 (Homo sapiens, UniProt P30542)", "T2 sequence (P30542 whole entry)": "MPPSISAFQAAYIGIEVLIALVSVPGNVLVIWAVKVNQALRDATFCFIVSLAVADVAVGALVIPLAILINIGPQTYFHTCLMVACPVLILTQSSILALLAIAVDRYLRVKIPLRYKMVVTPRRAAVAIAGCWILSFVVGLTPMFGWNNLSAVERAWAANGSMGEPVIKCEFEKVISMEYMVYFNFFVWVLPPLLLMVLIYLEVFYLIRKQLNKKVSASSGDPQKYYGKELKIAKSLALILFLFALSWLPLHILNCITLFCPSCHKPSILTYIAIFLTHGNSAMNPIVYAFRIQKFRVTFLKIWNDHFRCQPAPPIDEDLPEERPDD", "assay": "Displacement of [3H]DPCPX from human Adenosine A1 receptor expressed in CHO cells; range 275-386", "format": "cell-based", "outline": "(§2)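 Human recombinant A1 receptor in CHO cell membranes, resuspended in 50 mM Tris HCl pH 7.4. Displacement run 120 min at 25 °C with 1 nM [3H]DPCPX, 50 µg protein per assay, and at least six to eight test concentrations. Nonspecific binding defined with CHA. Bound and free separated on glass-fiber filters; filter radioactivity counted. n = 3-6.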"}, "Adenosine receptor A2a [3]": {"molecular_target": "T3, Adenosine receptor A2a (Homo sapiens, UniProt P29274)", "T3 sequence (P29274 whole entry)": "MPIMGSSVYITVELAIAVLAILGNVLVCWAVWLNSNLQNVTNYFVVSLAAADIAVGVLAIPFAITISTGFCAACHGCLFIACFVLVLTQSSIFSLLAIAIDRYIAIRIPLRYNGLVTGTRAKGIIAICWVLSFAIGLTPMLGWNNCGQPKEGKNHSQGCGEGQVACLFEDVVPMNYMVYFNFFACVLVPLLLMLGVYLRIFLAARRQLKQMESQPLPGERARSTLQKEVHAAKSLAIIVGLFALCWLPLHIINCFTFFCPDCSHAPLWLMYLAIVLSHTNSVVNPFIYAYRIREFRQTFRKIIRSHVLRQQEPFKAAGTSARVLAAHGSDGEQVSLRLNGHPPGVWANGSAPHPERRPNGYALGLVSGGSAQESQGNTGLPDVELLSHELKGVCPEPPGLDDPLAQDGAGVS", "assay": "Displacement of [3H]SCH-58261 from human Adenosine A2A receptor expressed in HEK293 cells; range 33-48", "format": "cell-based"}, "[4]": {"molecular_target": "Adenosine receptors; A2b & A3 (Homo sapiens) (UniProt P29275+P0DMS8)", "assay": "Selectivity ratio (h2B/hA3)", "format": "protein assay"}, "[5]": {"molecular_target": "Adenosine receptors; A1 & A3 (Homo sapiens) (UniProt P30542+P0DMS8)", "assay": "Selectivity ratio (hA1/hA3)", "format": "protein assay"}, "Adenosine receptor A3 [6]": {"molecular_target": "T4, Adenosine receptor A3 (Homo sapiens, UniProt P0DMS8)", "T4 sequence (P0DMS8 whole entry)": "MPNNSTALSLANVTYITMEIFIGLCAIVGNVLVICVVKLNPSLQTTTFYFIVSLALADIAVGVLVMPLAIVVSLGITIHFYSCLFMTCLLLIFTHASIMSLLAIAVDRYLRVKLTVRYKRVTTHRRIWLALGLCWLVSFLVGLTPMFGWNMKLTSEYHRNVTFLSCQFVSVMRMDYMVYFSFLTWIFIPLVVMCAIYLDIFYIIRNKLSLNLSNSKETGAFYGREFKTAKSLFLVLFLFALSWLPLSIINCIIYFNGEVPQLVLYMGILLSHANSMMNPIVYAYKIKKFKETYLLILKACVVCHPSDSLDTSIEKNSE", "assay": "biochemical"}, "Adenosine receptor A2b [7]": {"molecular_target": "T1, Adenosine receptor A2b", "assay": "Displacement of [3H]DPCPX from human Adenosine A2B receptor expressed in HEK293 cells; range 89-116", "format": "cell-based", "outline": "(§3)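 Membranes from HEK-293 cells with human recombinant A2B receptor. Incubation 60 min at 25 °C in 50 mM Tris HCl, 10 mM MgCl2, 1 mM EDTA, 0.1 mM benzamidine, pH 7.4, with 2 IU/mL adenosine deaminase and 40 nM [3H]DPCPX. At least six to eight test concentrations. Nonspecific binding defined with NECA. n = 3-6.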"}, "Adenosine receptor A1 [8]": {"molecular_target": "T2, Adenosine receptor A1", "assay": "Displacement of [3H]DPCPX from human Adenosine A1 receptor expressed in CHO cells; range 332-479", "format": "cell-based", "outline": "as §2"}, "Adenosine receptor A3 [9]": {"molecular_target": "T4, Adenosine receptor A3", "assay": "Displacement of [3H]MRE3008-F20 binding at human Adenosine A3 receptor expressed in HEK cells; range 0.82-1.01", "format": "cell-based, HEK293"}, "Adenosine receptor A3 [10]": {"molecular_target": "T4, Adenosine receptor A3", "assay": "Inhibition of IB-MECA agonist-mediated cAMP production in CHO cell membranes expressing human Adenosine A3 receptor; range 4.4-15.2", "format": "functional, cell-based"}, "Adenosine receptor A2a [11]": {"molecular_target": "T3, Adenosine receptor A2a", "assay": "Displacement of [3H]SCH-58261 from human Adenosine A2A receptor expressed in HEK293 cells; range 174-230", "format": "cell-based"}, "Adenosine receptor A2b [12]": {"molecular_target": "T1, Adenosine receptor A2b", "assay": "Displacement of [3H]DPCPX from human Adenosine A2B receptor expressed in HEK293 cells; range 124-180", "format": "cell-based", "outline": "as §1"}, "Adenosine receptor A1 [13]": {"molecular_target": "T2, Adenosine receptor A1", "assay": "Displacement of [3H]DPCPX from human Adenosine A1 receptor expressed in CHO cells; range 290-418", "format": "cell-based", "outline": "as §2"}, "Adenosine receptor A3 [14]": {"molecular_target": "T4, Adenosine receptor A3", "assay": "Displacement of [3H]MRE3008-F20 from human Adenosine A3 receptor expressed in HEK cells; range 0.37-0.56", "format": "cell-based, HEK293"}, "Adenosine receptor A2a [15]": {"molecular_target": "T3, Adenosine receptor A2a", "assay": "Displacement of [3H]SCH-58261 from human Adenosine A2A receptor expressed in HEK293 cells; range 40-62", "format": "cell-based"}, "Adenosine receptor A1 [16]": {"molecular_target": "T2, Adenosine receptor A1", "assay": "Displacement of [3H]DPCPX from human Adenosine A1 receptor expressed in CHO cells; range 265-400", "format": "cell-based", "outline": "as §2"}, "Adenosine receptor A2b [17]": {"molecular_target": "T1, Adenosine receptor A2b", "assay": "Displacement of [3H]DPCPX from human Adenosine A2B receptor expressed in HEK293 cells; range 56-103", "format": "cell-based", "outline": "as §3"}, "Adenosine receptor A3 [18]": {"molecular_target": "T4, Adenosine receptor A3", "assay": "Displacement of [3H]MRE3008-F20 from human Adenosine A3 receptor expressed in HEK cells; range 0.24-0.48", "format": "cell-based, HEK293"}, "Adenosine receptor A2a [19]": {"molecular_target": "T3, Adenosine receptor A2a", "assay": "Displacement of [3H]SCH-58261 from human Adenosine A2A receptor expressed in HEK293 cells; range 123-162", "format": "cell-based"}, "Adenosine receptor A1 [20]": {"molecular_target": "T2, Adenosine receptor A1", "assay": "Displacement of [3H]DPCPX from human Adenosine A1 receptor expressed in CHO cells", "format": "cell-based", "outline": "as §2"}, "Adenosine receptor A2b [21]": {"molecular_target": "T1, Adenosine receptor A2b", "assay": "Displacement of [3H]DPCPX from human Adenosine A2B receptor expressed in HEK293 cells", "format": "cell-based", "outline": "as §3"}, "Adenosine receptor A3 [22]": {"molecular_target": "T4, Adenosine receptor A3", "assay": "Displacement of […] from human Adenosine A3 receptor expressed in CHO cells", "format": "cell-based", "outline": "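Membranes from CHO cells stably expressing human A3, in 50 mM Tris HCl, 10 mM MgCl2 (pH 7.4), 50 µg protein per tube, with 1 nM [3H]MRE3008-F20. Six to eight ligand concentrations were run in duplicate, 120 min at 4 °C. Nonspecific binding was taken with 1 µM MRE3008-F20. Bound ligand was collected on GF/B filters and counted; n = 3-6.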"}, "Adenosine receptor A3 [23]": {"molecular_target": "T4, Adenosine receptor A3", "assay": "Inhibition of IB-MECA agonist-mediated cAMP production in membranes of CHO cells expressing human Adenosine A3 receptor", "format": "functional, cell-based", "outline": "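Human A3-CHO membranes (in 50 mM Tris HCl, 10 mM MgCl2, 1 mM EDTA, pH 7.4) were preincubated for 10 min at 37 °C with 5 µM GTP, 0.5 mM Ro 20-1724 and 2.0 IU/mL adenosine deaminase. IB-MECA (100 nM) or antagonist was then added with 1 mM ATP and forskolin for 10 min. The reaction was stopped by 2 min boiling. cAMP was measured by [3H]cAMP competitive protein binding using beef adrenal binding protein, 150 min at 4 °C.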"}, "Adenosine receptor A2a [24]": {"molecular_target": "T3, Adenosine receptor A2a", "assay": "Displacement of [3H]SCH-58261 from human Adenosine A2A receptor expressed in CHO cells", "format": "cell-based", "outline": "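Membranes from CHO cells expressing the human receptor (50 µg protein) with [3H]SCH58261 and six to eight competitor concentrations. Incubated 60 min at 25 °C. Nonspecific binding was set with NECA.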"}}}
{"smiles": "CCn1cc2c(nc(NC(=O)Nc3ccccc3)n3nc(-c4ccco4)nc23)n1", "values": [{"measurement": "Ki", "setting": "Adenosine receptor A2b [1]", "result": 88, "unit": "nM"}, {"measurement": "Ki", "setting": "Adenosine receptor A1 [2]", "result": 326, "unit": "nM"}, {"measurement": "Ki", "setting": "Adenosine receptor A2a [3]", "result": 40, "unit": "nM"}, {"measurement": "Ratio", "setting": "[4]", "result": 489}, {"measurement": "Ratio", "setting": "[5]", "result": 1810}, {"measurement": "Ki", "setting": "Adenosine receptor A3 [6]", "result": 0.18, "unit": "nM"}]}
{"smiles": "Cn1cc2c(nc(NC(=O)Nc3ccccc3Cl)n3nc(-c4ccco4)nc23)n1", "values": [{"measurement": "Ki", "setting": "Adenosine receptor A2b [7]", "result": 101, "unit": "nM"}, {"measurement": "Ki", "setting": "Adenosine receptor A1 [8]", "result": 400, "unit": "nM"}, {"measurement": "Ki", "setting": "Adenosine receptor A3 [9]", "result": 0.91, "unit": "nM"}, {"measurement": "IC50", "setting": "Adenosine receptor A3 [10]", "result": 8.2, "unit": "nM"}, {"measurement": "Ki", "setting": "Adenosine receptor A2a [11]", "result": 200, "unit": "nM"}, {"measurement": "Ratio", "setting": "[4]", "result": 111}, {"measurement": "Ratio", "setting": "[5]", "result": 440}]}
{"smiles": "CCCn1cc2c(nc(NC(=O)Nc3ccc(Br)cc3)n3nc(-c4ccco4)nc23)n1", "values": [{"measurement": "Ki", "setting": "Adenosine receptor A2b [12]", "result": 150, "unit": "nM"}, {"measurement": "Ki", "setting": "Adenosine receptor A1 [13]", "result": 350, "unit": "nM"}, {"measurement": "Ki", "setting": "Adenosine receptor A3 [14]", "result": 0.45, "unit": "nM"}, {"measurement": "Ki", "setting": "Adenosine receptor A2a [15]", "result": 50, "unit": "nM"}, {"measurement": "Ratio", "setting": "[4]", "result": 333}, {"measurement": "Ratio", "setting": "[5]", "result": 778}]}
{"smiles": "CCCn1cc2c(nc(NC(=O)Nc3ccc(Cl)cc3)n3nc(-c4ccco4)nc23)n1", "values": [{"measurement": "Ki", "setting": "Adenosine receptor A1 [16]", "result": 325, "unit": "nM"}, {"measurement": "Ki", "setting": "Adenosine receptor A2b [17]", "result": 76, "unit": "nM"}, {"measurement": "Ki", "setting": "Adenosine receptor A3 [18]", "result": 0.34, "unit": "nM"}, {"measurement": "Ki", "setting": "Adenosine receptor A2a [19]", "result": 140, "unit": "nM"}, {"measurement": "Ratio", "setting": "[4]", "result": 224}, {"measurement": "Ratio", "setting": "[5]", "result": 956}]}
{"smiles": "Cn1cc2c(nc(NC(=O)Cc3ccccc3)n3nc(-c4ccco4)nc23)n1", "values": [{"measurement": "Ki", "setting": "Adenosine receptor A1 [20]", "result": 702, "unit": "nM"}, {"measurement": "Ki", "setting": "Adenosine receptor A2b [21]", "result": 165, "unit": "nM"}, {"measurement": "Ki", "setting": "Adenosine receptor A3 [22]", "result": 0.81, "unit": "nM"}, {"measurement": "IC50", "setting": "Adenosine receptor A3 [23]", "result": 6.4, "unit": "nM"}, {"measurement": "Ki", "setting": "Adenosine receptor A2a [24]", "result": 423, "unit": "nM"}, {"measurement": "Ratio", "setting": "[4]", "result": 204}, {"measurement": "Ratio", "setting": "[5]", "result": 867}]}
